The test system of assay [1] is Lipopolysaccharide (LPS). Kind of assay: Binding affinity to lipid A moiety of LPS present in Gram negative bacteria by fluorescent probe method. It counts as functional. The method, boiled down: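 Homogeneous, automated fluorescence displacement assay run in aqueous buffer. A fluorescent probe is bound to LPS and test ligand displaces it. ED50 is the ligand concentration that displaces 50% of the bound probe and is taken as relative binding affinity.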

Assay [2] has as its system J774.A1. Kind of assay: Inhibition of LPS-induced production of nitric oxide in murine J774.A1 cells. Format: functional, cell-based, Mus musculus. The method, boiled down:
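Murine J774 cells grown in medium containing fetal bovine serum are stimulated with LPS. Nitric oxide production is read as nitrite. IC50 is the concentration giving 50% inhibition of NO.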

For assay [3], the species on record is Mus musculus. Kind of assay: Decrease in lethality in D-galactosamine-sensitized mice challenged with LPS at 200 ng/mouse.
For assay [4], the species on record is Mus musculus. Kind of assay: Decrease in lethality in D-galactosamine-sensitized mice challenged with LPS at 200 ng/mouse. It counts as functional, organism-based. The gist of the method:
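Mice primed with D-galactosamine receive graded doses of test compound and are challenged with a supralethal LPS dose of 200 ng/mouse. The endpoint is lethality.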

Some results are limits rather than exact numbers.

The term IC50 denotes the concentration needed to halve the response being measured. High values mean weaker potency in that assay, low ones greater potency in that assay. Consider `CCCCCCCCCCCCCCOc1c(/C=N/N=C(N)N)ccc(/C=N/N=C(N)N)c1OCCCCCCCCCCCCCC`, for which the ED50 in assay [1] is greater than 500 µM. Further, in assay [2] (Mus musculus, J774.A1), it took 14.9 µM to reach half-maximal inhibition (IC50).

`CCCCCCCCOc1c(/C=N/N=C(N)N)ccc(/C=N/N=C(N)N)c1OCCCCCCCC`: the Activity result in assay [3] and in assay [4] was “Dose-dependent effect” in each case. In assay [1], this compound gave an ED50 of 39.5 µM. This compound registered an IC50 in assay [2] (Mus musculus, J774.A1) of 3.45 µM.

The compound `N=C(N)N/N=C/c1ccc(/C=N/NC(=N)N)cc1` gave an ED50 in assay [1] of 34.6 µM. Moreover, inhibition in assay [2] (Mus musculus, J774.A1) was half-maximal at 24.4 µM (IC50).

As to `COc1c(/C=N/N=C(N)N)ccc(/C=N/NC(=N)N)c1OC`, in assay [1], the ED50 turned out to be 42.3 µM. For the same compound, in assay [2] (Mus musculus, J774.A1), the IC50 is 28 µM.

In the case of `CCCCCCOc1c(/C=N/N=C(N)N)ccc(/C=N/NC(=N)N)c1OCCCCCC`, the ED50 in assay [1] is 13.2 µM. The IC50 in assay [2] (Mus musculus, J774.A1) turned out to be 4.67 µM.

On to `CCCOc1c(/C=N/N=C(N)N)ccc(/C=N/N=C(N)N)c1OCCC`, for which the ED50 in assay [1] amounted to 12.7 µM. In assay [2] (Mus musculus, J774.A1), this compound registered an IC50 of 8.38 µM.

For POLYMYXIN B [listing 1 of 2 here], in assay [2] (j774.a1), the IC50 was 0.98 µM.

Turning to `C=CCOc1c(/C=N/NC(=N)N)ccc(/C=N/NC(=N)N)c1OCC=C`, the ED50 in assay [1] worked out at 29.9 µM. This compound also registered an IC50 in assay [2] (Mus musculus, J774.A1) of 9.64 µM.

In the case of `CCOc1c(/C=N/N=C(N)N)ccc(/C=N/N=C(N)N)c1OCC`, the ED50 in assay [1] came out at 22.8 µM. The IC50 in assay [2] (Mus musculus, J774.A1) was 4.56 µM.

Take POLYMYXIN B [listing 2 of 2 here]: the ED50 in assay [1] turned out to be 1.67 µM.

In assay [1], `CCCCOc1c(/C=N/N=C(N)N)ccc(/C=N/NC(=N)N)c1OCCCC` displayed an ED50 of 9.44 µM. Besides, in assay [2] (Mus musculus, J774.A1), 4.15 µM corresponded to half-maximal inhibition (IC50).

For `N=C(N)N/N=C/c1ccc(/C=N/NC(=N)N)c(O)c1O`, the ED50 in assay [1] was 43.7 µM. The same compound displayed an IC50 in assay [2] (Mus musculus, J774.A1) of 26.4 µM.

In assay [1], `CCCCCOc1c(/C=N/N=C(N)N)ccc(/C=N/N=C(N)N)c1OCCCCC` registered an ED50 of 7.82 µM. In assay [2] (Mus musculus, J774.A1), this compound yielded an IC50 of 3.54 µM.

Source of the values: ChEMBL document CHEMBL1139003, “Novel endotoxin-sequestering compounds with terephthalaldehyde-bis-guanylhydrazone scaffolds” (Bioorg Med Chem Lett, 2006).
